{"source": "BindingDB's records for doi:10.1021/jm9013482", "about": "(Harvard Medical School, 2010)", "target": "Delta-type opioid receptor (Homo sapiens, UniProt P41143)", "sequence (P41143 whole entry)": "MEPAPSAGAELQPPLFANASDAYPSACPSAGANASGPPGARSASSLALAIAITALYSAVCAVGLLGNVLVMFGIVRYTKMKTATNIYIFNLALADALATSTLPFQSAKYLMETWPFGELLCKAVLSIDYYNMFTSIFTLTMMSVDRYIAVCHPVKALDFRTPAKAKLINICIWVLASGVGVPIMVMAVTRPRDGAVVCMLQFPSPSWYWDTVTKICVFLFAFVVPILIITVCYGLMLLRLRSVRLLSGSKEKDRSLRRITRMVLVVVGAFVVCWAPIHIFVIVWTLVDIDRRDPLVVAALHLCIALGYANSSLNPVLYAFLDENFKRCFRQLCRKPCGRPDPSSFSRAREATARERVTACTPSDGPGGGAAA", "test": "Displacement of [3H]naltrindole from human delta opioid receptor expressed in CHO cells", "method_in_brief": "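CHO cells stably expressing a single human opioid receptor were grown in DMEM with 10% FBS and penicillin/streptomycin at 37 °C in 5% CO2. Their membranes were incubated with radioligand and 12 concentrations of test compound at 25 °C in 50 mM Tris-HCl, pH 7.5.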", "data": [{"smiles": "O=C(CCCCC(=O)NCc1cc2c(cc1O)[C@@]13CCCC[C@H]1[C@@H](C2)N(CC1CCC1)CC3)NCc1cc2c(cc1O)[C@@]13CCCC[C@H]1[C@@H](C2)N(CC1CCC1)CC3", "note": "[Hexanedioic Acid Bis(17-N-cyclobutylmethyl-3-hydroxymorphinan-2-methyl)amide]", "values": [{"measurement": "Ki", "result": 0.63, "unit": "µM"}]}]}
